In PubChem BioAssay AID540339 (Broad Institute, 2011):
Activity calls are given as the source filed them.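 Rule for the calls: active = compounds that lower cell viability signal with a fitted half-maximal concentration within ten times the top tested dose; inconclusive = flat curve inhibiting 30 to 70%, or an unreliable fit; inactive = the rest.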

Test system: not listed separately
Assay: MALME3 melanoma cell viability loss, dose response, orthogonal assay for MITF inhibitor project, CellTiter-Glo, dry powder samples (AID 540339)
Settings: MALME3 melanoma viability, CellTiter-Glo luminescence, 24 h; at 35 µM (top of the series)
Procedure, shortened: (§1)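 Material: MALME3 melanoma cells. Medium: IMDM with 10% FBS, without phenol red. Dosing: compound dose-response series delivered by pin transfer. Schedule: 24 h compound treatment at 37 °C. Technique: CellTiter-Glo luminescence reporting cellular ATP.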

For `CC1CCCCC1NC(=O)/C(C#N)=C/C=C/c1ccccc1[N+](=O)[O-]` (stereo unspecified), the activity change, negative = inhibition was 2.17% (inactive).

Test system: MALME3 melanoma viability, CellTiter-Glo luminescence, 24 h
Assay: as above
Settings: not given
Procedure, shortened: as §1

First: CC1CN(C(=O)CCC(=O)NCCCN2CCC(Cc3ccccc3)CC2)c2cc(Cl)ccc2O1 (stereo unspecified)
Second: O=C(Nc1ccc(N2CCN(C(=O)c3ccccc3)CC2)cc1)c1ccc([N+](=O)[O-])o1
The AC50 of the first is 1.8-fold higher: 29.9 µM for the first, 16.7 µM for the second.

`O=C(COc1ccccc1)N/N=C/c1ccc([N+](=O)[O-])o1` and `O=C(CNc1cccc2ccccc12)N/N=C/c1ccc([N+](=O)[O-])o1` are within 1.5-fold of each other in AC50: 19.1 µM for the first, 20 µM for the second.

First: CCN1CCN(C2=C(NS(=O)(=O)c3ccc(Br)cc3)C(=O)c3ccccc3C2=O)CC1
Second: C=CCNC1=C(Cl)C(=O)c2ccccc2C1=O
The AC50 of the first is 2-fold higher: 17.7 µM for the first, 8.93 µM for the second.

`CCN1CCCC1CNC(=O)c1ccc2c(c1)NC(=O)/C(=C\c1ccc(C)cc1)S2` (stereo unspecified) and `Cc1ccc(C(=O)N/N=C/c2ccc([N+](=O)[O-])s2)cc1` are within 1.5-fold of each other in AC50: 20 µM for the first, 14.8 µM for the second.

First: CC(C)C(CCNC1CCN(C)CC1)c1ccc(Cl)cc1 (stereo unspecified)
Second: Cc1ccc(C(C)C)c(OCc2nn(CC(=O)c3ccc(Cl)cc3)c3[n+]2CCCCC3)c1
The AC50 of the first is 5.7-fold lower: 4.04 µM for the first, 23.1 µM for the second.

Compared with `O=c1c(Cl)c2oc3ccccc3nc-2c2ccccc12`, `Cc1nc2ccccc2n1/N=C/c1ccc([N+](=O)[O-])s1` is 1.8-fold lower in AC50: 18.2 µM for the first, 10.3 µM for the second.

Going from `O=C(Cn1ncc(Cl)c(Cl)c1=O)N1CCc2ccccc21` to `COc1cc2c(cc1OC)C(c1ccccc1)N(C(=O)CCl)CC2` (stereo unspecified), the AC50 rises from 5.07 µM to 18 µM (3.6-fold).

`Cc1[nH]c2ccccc2c1C(=O)CCl` and `CCN(CC)CCNC(=O)c1c(C)n(-c2ccccc2)c2cc(Br)c(OC)cc12` are within 1.5-fold of each other in AC50: 31.8 µM for the first, 34.1 µM for the second.

First: CC1=NNC(=O)/C1=C\c1cn(-c2ccccc2)nc1-c1ccc(F)cc1
Second: CN(C)CCCNC(=O)/C(=C\c1ccc(-c2ccc(Br)cc2)o1)NC(=O)c1ccccc1
The AC50 of the first is 2.1-fold higher: 36.5 µM for the first, 17.4 µM for the second.

First: CC1CCN(CC(CS(=O)(=O)c2ccc([N+](=O)[O-])cc2)N2CCC(C)CC2)CC1 (stereo unspecified)
Second: COc1ccc(S(=O)(=O)N(C(C)=O)c2ccc(OC(C)=O)c3ccccc23)cc1[N+](=O)[O-]
The AC50 of the first is 4.4-fold higher: 18.6 µM for the first, 4.21 µM for the second.

`O=C(Nc1ccc(-c2nc3ncccc3o2)cc1)c1ccc([N+](=O)[O-])o1` and `CC1(C)CC(NC(=O)c2ccc(Cl)c(S(=O)(=O)N(Cc3ccccc3)c3ccccc3)c2)CC(C)(C)N1` are within 1.5-fold of each other in AC50: 14.5 µM for the first, 17.4 µM for the second.

Compared with `COc1cc(/C=N/NC(N)=O)c(Br)cc1OCC(=O)Nc1ccccc1C`, `CCN1c2ccccc2NC2N=C(OC)C(c3ccccc3)C21` (stereo unspecified) is 4.1-fold lower in AC50: 32.8 µM for the first, 7.91 µM for the second.

With `N=c1n(CCN2CCCC2)c2ccccc2n1CC(O)c1ccc(Cl)c(Cl)c1` (stereo unspecified) the AC50 was 18.6 µM.
